The values below come from ChEMBL document CHEMBL4130356, “Design, synthesis and 2D QSAR study of novel pyridine and quinolone hydrazone derivatives as potential antimicrobial and antitubercular agents” (Eur J Med Chem, 2017).

Converted amounts (≈) assume the structure as drawn. The source made the active and inactive calls. The calls are words filed in the database; no cut-off is given here.

Data set [1] relates to Escherichia coli. In words: Antimicrobial activity against Escherichia coli RCMB 010052 after 24 hrs by serial dilution method. The format is functional. The settings on record: RCMB 010052, 24 h. A digest of the protocol: (§1)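 Serial twofold dilution in microtiter plates starting from a 100 mmol stock in DMSO; final concentrations 125 down to 0.12 […]. Incubated at 37°C and read on a microplate reader after 24 h. Ciprofloxacin was the reference. Run in triplicate, with the average taken. MIC was the lowest concentration inhibiting growth.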

For data set [2], the system named is WI-38. In words: Cytotoxicity against human WI38 cells assessed as reduction in cell viability after 24 hrs by crystal violet staining-based colorimetric method. The settings on record: WI-38, 24 h. In a few lines: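 WI-38 cells were grown in DMEM with 10% FBS at 37°C and 5% CO2, then seeded at 1×10^4 cells/well. Serial twofold dilutions were added, three wells per concentration. Viability was read by crystal violet stain, solubilised in 30% acetic acid, at 490 nm. Run in triplicate. IC50 was estimated from dose-response plots.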

The subject of data set [3] is Staphylococcus aureus. Description: Antimicrobial activity against Staphylococcus aureus RCMB 010028 after 24 hrs by serial dilution method. The format is functional. To be noted: RCMB 010028, 24 h. A digest of the protocol: as §1
Data set [4] relates to Staphylococcus aureus. Description: Antimicrobial activity against Staphylococcus aureus RCMB 010028 assessed as diameter of zone inhibition at 100 ug/ml after 24 hrs by agar well diffusion assay. The settings on record: RCMB 010028, 24 h, read-out: DIZ. The format is functional. In a few lines:
(§2)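 Agar well diffusion on nutrient agar plates seeded with the bacterium, using 1 cm wells. Plates were held at 4°C for 1 h for diffusion, then incubated at 37°C. Inhibition zone diameters were measured at 24 h. Ciprofloxacin was the positive control. Run in triplicate, with the mean zone reported.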

Data set [5] deals with Streptococcus pneumoniae. In words: Antimicrobial activity against Streptococcus pneumoniae RCMB 010010 assessed as diameter of zone inhibition at 100 ug/ml after 24 hrs by agar well diffusion assay. The format is functional. The settings on record: RCMB 010010, 24 h, read-out: DIZ. In a few lines:
as §2

The test system of data set [6] is Mycobacterium tuberculosis. In words: Antimycobacterial activity against Mycobacterium tuberculosis RCMB 010126 clinical isolate assessed as inhibition zone after 7 days by MABA. The format is functional. A digest of the protocol: (§3)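 Inoculum from fresh LJ culture resuspended in 7H9-S broth with casitone, glycerol and OADC, adjusted to McFarland No. 1 and diluted 1:20. Serial two-fold compound dilutions in 7H9-S; isoniazid reference. Incubated 7 days at 37°C in air, then Alamar blue added and incubated overnight. Percent inhibition = 1 − (test well/growth-control mean) × 100; MIC = lowest concentration preventing blue-to-pink change.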

Data set [7] has as its system Streptococcus pneumoniae. Description: Antimicrobial activity against Streptococcus pneumoniae RCMB 010010 after 24 hrs by serial dilution method. The format is functional. The settings on record: RCMB 010010, 24 h. A digest of the protocol:
as §1

Data set [8] deals with Aspergillus fumigatus. In words: Antimicrobial activity against Aspergillus fumigatus RCMB 02568 after 48 hrs by serial dilution method. The format is functional. To be noted: RCMB 02568, 48 h. A digest of the protocol:
(§4)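 Serial twofold dilution in microtiter plates starting from a 100 mmol stock in DMSO; final concentrations 125 down to 0.12 […]. Incubated at 28°C and read on a microplate reader after 48 h. Amphotericin B was the reference. Run in triplicate, with the average taken. MIC was the lowest concentration inhibiting growth.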

Data set [9] is described as follows: Selectivity index, ratio of IC50 for human WI38 cells to MIC for Mycobacterium tuberculosis RCMB 010126 clinical isolate. The settings on record: read-out: Selectivity Index. The format is toxicity. In a few lines: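 WI-38 human lung fibroblasts grown in DMEM with 10% FBS at 37°C and 5% CO2, seeded at 1×10^4 cells/well, and exposed to serial two-fold dilutions in triplicate. Viability read by crystal violet stain at 490 nm. IC50 taken from dose-response plots. Ratio uses this IC50 against the MABA MIC for M. tuberculosis.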

Data set [10] relates to Candida albicans. In words: Antimicrobial activity against Candida albicans RCMB 05036 after 48 hrs by serial dilution method. The format is functional. The settings on record: RCMB 05036, 48 h. A digest of the protocol: as §4
Data set [11] relates to Candida albicans. Description: Antimicrobial activity against Candida albicans RCMB 05036 assessed as diameter of zone inhibition at 100 ug/ml after 48 hrs by agar well diffusion assay. The format is functional. To be noted: RCMB 05036, 48 h, read-out: DIZ. A digest of the protocol: (§5)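 Agar well diffusion on malt agar plates seeded with the fungus, using 1 cm wells. Plates were held at 4°C for 1 h for diffusion, then incubated at 28°C. Inhibition zone diameters were measured at 48 h. Amphotericin B was the positive control. Run in triplicate, with the mean zone reported.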

Data set [12] deals with Aspergillus fumigatus. Description: Antimicrobial activity against Aspergillus fumigatus RCMB 02568 assessed as diameter of zone inhibition at 100 ug/ml after 48 hrs by agar well diffusion assay. The format is functional. The settings on record: RCMB 02568, 48 h, read-out: DIZ. In a few lines: as §5
Data set [13] has as its system Pseudomonas aeruginosa. The settings on record: RCMB 010043.
For data set [14], the system named is Pseudomonas aeruginosa. The settings on record: RCMB 010043, 100 ug/ml.
In data set [15] the test system is Escherichia coli. Description: Antimicrobial activity against Escherichia coli RCMB 010052 assessed as diameter of zone inhibition at 100 ug/ml after 24 hrs by agar well diffusion assay. The format is functional. To be noted: RCMB 010052, 24 h, read-out: DIZ. A digest of the protocol:
as §2

Data set [16] deals with Mycobacterium tuberculosis. In words: Antimycobacterial activity against Mycobacterium tuberculosis RCMB 010126 clinical isolate after 7 days by MABA. The format is functional. The settings on record: Mycobacterium tuberculosis, RCMB 010126, 168 h. In a few lines:
as §3

Data set [17] concerns Escherichia coli. Description: Potency index, ratio of ciprofloxacin MIC to test compound MIC for Escherichia coli RCMB 010052. The format is functional.
Data set [18] deals with Streptococcus pneumoniae. Description: Potency index, ratio of ampicillin MIC to test compound MIC for Streptococcus pneumoniae RCMB 010010. The format is functional.

As to `COc1cccc(/C=N/NC(=O)c2ccc(-c3ccc(Cl)cc3)nc2C)c1O`, the MIC came to 1.95 µg/mL (≈ 4.93 µM) in data set [1]; 1.95 µg/mL (≈ 4.93 µM) in [3]; 0.98 µg/mL (≈ 2.48 µM) in data set [7]; 1.95 µg/mL (≈ 4.93 µM) in [8]; 3.9 µg/mL (≈ 9.85 µM) in data set [10]; 0.39 µg/mL (≈ 0.985 µM) in [16]. Besides, in [2], the IC50 came out at 500 µg/mL (≈ 1260 µM). In addition, the zone of inhibition at 100 µg/mL in data set [4] was determined as 20.5 mm; in data set [5] it was 22.3 mm; in data set [11], 20.3 mm; in data set [12], 21.3 mm; in data set [15] it was 21.5 mm. Moreover, the “inhibition zone (IZ)” value in data set [6] is recorded as 80.63 mm. For the same compound, in [9], the selectivity ratio turned out to be 1280. In [13], the MIC result was “inactive”. For the same compound, the DIZ result in [14] was “inactive”.

For `Cc1nc(-c2cccc(Cl)c2)ccc1C(=O)N/N=C/c1ccc(Cl)cc1`, the MIC in [1] was 0.49 µg/mL (≈ 1.28 µM); in data set [3], 1.95 µg/mL (≈ 5.07 µM); in data set [7], 1.95 µg/mL (≈ 5.07 µM); in data set [8], 1.95 µg/mL (≈ 5.07 µM); in data set [10] it was 3.9 µg/mL (≈ 10.1 µM); in data set [16] it was 6.24 µg/mL (≈ 16.2 µM). The zone of inhibition at 100 µg/mL in data set [4] worked out at 19.6 mm; in data set [5] it was 21.3 mm; in [11], 17.9 mm; in [12], 20.3 mm; in [15], 23.7 mm. The “inhibition zone (IZ)” value in [6] came to 43.25 mm. Also, the MIC result in data set [13] was “inactive”. Moreover, in data set [14], the DIZ entry was “inactive”. Also, in data set [17], the Ratio was found to be 2.

Consider `COc1cc(/C=N/NC(=O)c2ccc(-c3ccc(Cl)cc3)nc2C)cc(OC)c1OC`, for which the MIC in [1] came to 1.95 µg/mL (≈ 4.43 µM); in data set [3], 0.98 µg/mL (≈ 2.23 µM); in [7], 1.95 µg/mL (≈ 4.43 µM); in data set [8], 0.98 µg/mL (≈ 2.23 µM); in [10], 1.95 µg/mL (≈ 4.43 µM); in data set [16], 0.78 µg/mL (≈ 1.77 µM). Also, in data set [2], the IC50 was 41.1 µg/mL (≈ 93.4 µM). For the same compound, the zone of inhibition at 100 µg/mL was 23.4 mm in [4]; 21.3 mm in [5]; 20.4 mm in data set [11]; 21.8 mm in data set [12]; 21.3 mm in data set [15]. For the same compound, in [6], the “inhibition zone (IZ)” value was 68.42 mm. For the same compound, the selectivity ratio in data set [9] was found to be 52.7. Also, the MIC entry in data set [13] is “inactive”. Further, the DIZ entry in [14] is “inactive”.

`COc1ccc(OC)c(/C=N/NC(=O)c2ccc(-c3ccc(Cl)cc3)nc2C)c1`: the Ratio in [18] and in data set [17] was 2 in each case. The MIC turned out to be 0.49 µg/mL (≈ 1.2 µM) in data set [1]; 0.98 µg/mL (≈ 2.39 µM) in data set [3]; 0.49 µg/mL (≈ 1.2 µM) in data set [7]; 0.98 µg/mL (≈ 2.39 µM) in data set [8]; 0.98 µg/mL (≈ 2.39 µM) in [10]; 0.39 µg/mL (≈ 0.952 µM) in data set [16]. For the same compound, the IC50 in data set [2] was determined as 500 µg/mL (≈ 1220 µM). Also, the zone of inhibition at 100 µg/mL in data set [4] was determined as 22.3 mm; in data set [5], 24.3 mm; in data set [11], 22.5 mm; in [12], 24.3 mm; in [15], 24.3 mm. Moreover, in data set [6], the “inhibition zone (IZ)” value is on record as 85.32 mm. The selectivity ratio in [9] was found to be 1280. Further, the MIC result in data set [13] is “inactive”. Also, in [14], the DIZ result was “inactive”.

For the compound `Cc1nc(-c2ccc(Cl)cc2)ccc1C(=O)N/N=C/c1ccc(O)cc1`, the MIC was determined as 3.9 µg/mL (≈ 10.7 µM) in data set [1]; 7.81 µg/mL (≈ 21.3 µM) in [3]; 3.9 µg/mL (≈ 10.7 µM) in data set [7]; 3.9 µg/mL (≈ 10.7 µM) in data set [8]; 15.6 µg/mL (≈ 42.7 µM) in [10]; 3.12 µg/mL (≈ 8.53 µM) in [16]. The half-inhibitory concentration (IC50) in [2] was 500 µg/mL (≈ 1370 µM). Further, the zone of inhibition at 100 µg/mL amounted to 18.3 mm in data set [4]; 20.3 mm in [5]; 17.3 mm in data set [11]; 19.3 mm in [12]; 19.2 mm in data set [15]. The “inhibition zone (IZ)” value in data set [6] is on record as 53.21 mm. Also, the selectivity ratio in data set [9] amounted to 160. In addition, in [13], the MIC result was “inactive”. Further, the DIZ entry in data set [14] is “inactive”.
